Published values pooled from the literature.
Target: Death-associated protein kinase 3 (DAPK3, Homo sapiens, UniProt O43293)

SMILES | read-out | method | concentration | remaining binding [%]
c1cncc(-c2cccc(Nc3nccc(NC4CCCCC4)n3)c2)c1 | binding | competition with immobilised ligand | 10 µM | 85
Cc1cnc(Nc2ccc(C(=O)N3CCC(N4CCCC4)CC3)cc2)nc1-c1cc2ccccc2s1 | binding | competition with immobilised ligand | 1 µM | 3.4
CCCCN(CCCC)C(=O)CN1C[C@@H](c2cc(OC)c3c(c2)OCO3)[C@H](C(=O)O)[C@H]1CC(C)(C)CCC | cell-free assay | competition with immobilised ligand | 1 µM | 100
CN(C)c1nccc(-c2cnn3ncccc23)n1 | binding | – | 1 µM | 91
CCN1CCN(Cc2ccc(C(=O)Nc3ccc(C)c(Oc4ccc5c(c4)CC(=O)N5)c3)cc2C(F)(F)F)CC1 | binding | competition with immobilised ligand | 1 µM | 100
CN(C)c1ncc(F)c(-c2cnn3ncccc23)n1 | binding | – | 1 µM | 63
CC(C)(O)c1cncc(-c2nc3ccc(F)cc3n2C2CC2)c1 | cell-free assay | competition with immobilised ligand | 1 µM | 100
CN(c1nccc(-c2cnn3ncccc23)n1)C1CC1 | binding | – | 1 µM | 70
CS(=O)(=O)c1cc(C2(NC(=O)c3cncc4c3cnn4-c3ccc(F)cc3)CC2)ccn1 | cell-free assay | competition with immobilised ligand | 1 µM | 98
c1cnn2ncc(-c3ccnc(N4CCC45COC5)n3)c2c1 | binding | – | 1 µM | 73
O=C(NCC1CCOCC1)c1n[nH]cc1NC(=O)c1c(F)cccc1F | binding | competition with immobilised ligand | 1 µM | 94
N[C@H]1CCN(c2nccc(-c3cnn4ncccc34)n2)C1 | binding | – | 1 µM | 100
O=C(c1ccc(Nc2ncc(Cl)c(-c3ccc(Cl)s3)n2)cc1)N1CCC(N2CCCC2)CC1 | binding | competition with immobilised ligand | 1 µM | 14
COc1ccnn2ncc(-c3ccnc(N(C)C)n3)c12 | binding | – | 1 µM | 72
COc1ncc2cc3ccccc3nc2c1C#N | cell-free assay | competition with immobilised ligand | 5 µM | 98
COc1cnc(Nc2cccc(S(N)(=O)=O)c2)nc1N1CCN(c2ccccc2)CC1 | binding | competition with immobilised ligand | 1 µM | 76
Nc1c(C(=O)NCc2ccc(C(=O)NCCCC3CCCCC3)cc2)cnn1-c1ccccc1 | cell-free assay | competition with immobilised ligand | 0.1 µM | 100
O=C(c1ccc(Nc2nccc(-c3cc4ccccc4s3)n2)cc1)N1CCC(N2CCCC2)CC1 | binding | competition with immobilised ligand | 1 µM | 11
Cn1cc(Cl)c2c(Oc3c(F)cc(Nc4cc(Cl)nc(N)n4)cc3F)ccnc21 | cell-free assay | competition with immobilised ligand | 0.1 µM | 100
CNC(=O)[C@@H]1CC[C@@H](n2c(-c3ccc4cnccc4c3)nc3ccc(C(=O)NCc4cccc(C(N)=O)c4)cc32)C1 | binding | competition with immobilised ligand | 1 µM | 100
Cc1c(NC(=O)c2cc(C(N)=O)nc3cc(F)ccc23)c(C(F)(F)F)nn1Cc1ccc(C#N)cc1 | cell-free assay | competition with immobilised ligand | 1 µM | 89
C[C@H]1CCN(c2nccc(-c3cnn4ncccc34)n2)C1 | binding | – | 1 µM | 79
